The target of series [1] is Serine/threonine-protein kinase B-raf (Homo sapiens) (UniProt P15056). The series can be described thus: Inhibition of wild-type human partial length BRAF (S429 to E741 residues) expressed in mammalian expression system assessed as enzyme remaining activity at 1000 nM by Kinomescan method relative to control.
The test system of another series is Mus musculus. The series can be described thus: Protection against TNFalpha/Z-VAD-fmk-induced C57BL/6J mouse model of systemic inflammatory response syndrome assessed as increase in mouse survial at 5 to 50 mg/kg, po administered via gavage 2 hrs prior to Z-VAD-fmk addition for 15 mins followed by TNFalpha stimulation for 1 hr and subsequent Z-VAD-fmk addition meaured up to 50 hrs post TNFalpha stimulation. The series is classed as functional, organism-based. In short, it runs like this:
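Female C57BL/6 mice, fasted overnight, n=10 per group. Compound given by oral gavage at 5, 25 or 50 mg/kg 2 h before TNF. z-VAD-fmk 180 µg i.p., then 15 min later mTNF-α 400 µg/kg i.v. in endotoxin-free PBS, then a further 70 µg z-VAD-fmk i.p. 1 h later. Body temperature and survival followed, compared with vehicle by one-way ANOVA.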

Series [2] can be described thus: Tmax in Sprague-Dawley rat at 1 mg/kg, iv by LC-tandem mass spectrometry analysis. The series is classed as ADME, organism-based. Particulars: in vivo. The method, boiled down: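 Male Sprague-Dawley rats received compound iv (1 mg/kg) or intragastrically (5 mg/kg). The vehicle was 5% DMSO, 10% Tween 80 and 75% saline, at 0.2 or 1 mg/mL. Blood was sampled at several time points and centrifuged at 4 °C. Plasma was stored at -80 °C and analysed by LC/MS/MS. Parameters were derived by noncompartmental analysis of individual animal data.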

Series [3] is described as follows: Cmax in Sprague-Dawley rat at 1 mg/kg, iv by LC-tandem mass spectrometry analysis. The series is classed as ADME, organism-based. Particulars: in vivo. Further details: dose 1 mg/kg, route intravenous. In short, it runs like this:
(§1)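 Male Sprague-Dawley rats dosed once i.v. at 1 mg/kg or intragastrically at 5 mg/kg. Compound dissolved in 5% DMSO, 10% Tween 80, 75% physiological saline at 0.2 and 1 mg/mL. Blood taken at several time points, plasma spun at 4 °C, stored at -80 °C, assayed by LC/MS/MS. Parameters from individual animals by noncompartmental analysis.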

Series [4] in a line: Apparent volume of distribution at steady state in Sprague-Dawley rat at 1 mg/kg, iv by LC-tandem mass spectrometry analysis. Particulars: in vivo, read-out: Vdss(app). Format: ADME, organism-based. In short, it runs like this:
as §1

A short description of series [5]: AUC (0 to infinity) in Sprague-Dawley rat at 5 mg/kg, po by LC-tandem mass spectrometry analysis. Format: ADME, organism-based. The arrangement: dose 5 mg/kg, time infinity, route oral. Particulars: in vivo. The method, boiled down: as §1
Series [6] is described as follows: Toxicity in Sprague-Dawley rat at 1 mg/kg, iv or 5 mg/kg, po. Format: organism-based. The settings on record: in vivo.
The subject of the next series is HT-29. The series can be described thus: Anti-necroptotic activity in human HT-29 cells assessed as inhibition of […]/SM-164/Z-VAD-fmk-induced necroptosis measured after 16 hrs by celltiter-glo luminescent cell viability assay. The settings on record: HT-29, 16 h. A general note: ATP-based viability assays read luminescence as a measure of living cells.

From ChEMBL document CHEMBL4406794, “N-(7-Cyano-6-(4-fluoro-3-(2-(3-(trifluoromethyl)phenyl)acetamido)phenoxy)benzo[d]thiazol-2-yl)cyclopropanecarboxamide (TAK-632) Analogues as Novel Necroptosis Inhibitors by Targeting Receptor-Interacting Protein Kinase 3 (RIPK3): Synthesis, Structure-Activity Relationships, and in Vivo Efficacy” (J Med Chem, 2019) come the findings set out here.

The structures appear in SMILES notation. Active and inactive are the calls of the source. The rule behind the calls is not given here.

Sequence of Serine/threonine-protein kinase B-raf (Homo sapiens) (P15056 whole entry, the tested form may be a part): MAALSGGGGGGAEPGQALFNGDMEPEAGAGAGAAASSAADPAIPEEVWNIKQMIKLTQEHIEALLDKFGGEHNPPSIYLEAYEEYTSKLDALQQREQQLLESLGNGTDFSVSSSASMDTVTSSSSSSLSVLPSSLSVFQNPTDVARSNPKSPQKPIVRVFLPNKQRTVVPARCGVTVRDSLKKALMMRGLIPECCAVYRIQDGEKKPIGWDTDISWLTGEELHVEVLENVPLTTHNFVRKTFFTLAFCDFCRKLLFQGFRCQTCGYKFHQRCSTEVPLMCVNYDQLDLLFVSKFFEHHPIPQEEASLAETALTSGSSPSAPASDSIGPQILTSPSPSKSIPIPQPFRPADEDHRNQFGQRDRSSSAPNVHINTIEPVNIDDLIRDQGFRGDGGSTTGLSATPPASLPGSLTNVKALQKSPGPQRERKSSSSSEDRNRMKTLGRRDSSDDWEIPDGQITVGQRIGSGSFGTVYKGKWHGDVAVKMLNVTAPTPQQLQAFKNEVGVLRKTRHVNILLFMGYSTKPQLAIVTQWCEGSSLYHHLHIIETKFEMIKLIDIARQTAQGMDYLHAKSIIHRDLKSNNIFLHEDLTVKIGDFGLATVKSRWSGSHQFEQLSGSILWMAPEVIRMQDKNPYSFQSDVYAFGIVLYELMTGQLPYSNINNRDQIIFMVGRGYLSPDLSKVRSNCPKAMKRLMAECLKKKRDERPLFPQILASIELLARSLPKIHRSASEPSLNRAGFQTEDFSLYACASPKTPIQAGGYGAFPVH

In general, Tmax refers to the time from dosing to the highest level. What is called Cmax is the highest concentration seen after dosing. As usually defined, the AUC(0-inf) is the area under the concentration-time curve extrapolated to infinity. The term EC50 denotes the concentration needed to bring the measured effect to its halfway point. On to `O=C(Nc1cccc(Br)c1)Nc1cc(Oc2ccc3nc(NC(=O)C4CC4)sc3c2)ccc1F`, for which the Activity in series [1] was 3.6%; in series [6], “Non-Toxic”. For the same molecule, in the series on Mus musculus, the result was Active. Moreover, the Tmax in series [2] is 4.98 min. In addition, the concentration in series [3] peaked (Cmax) at 4600 ng/mL. For the same molecule, in series [4], the Vd was 3.49 L/kg. The molecule also displayed an AUC(0-inf) in series [5] of 9320 ng·h/mL. Also, the concentration giving a half-maximal response (EC50) in the series on HT-29 amounted to 440 nM.
